Assay outcomes from PubChem BioAssay.
CSN inh: CSN deneddylation inhibition. Purified CSN, SCF-Nedd8-OG deneddylation, fluorescence polarization. inhibition, % at 12.5 µM. hit rate 0.38% among 360,000;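 active means pattern-corrected inhibition above about 35%, with an unprinted fluorescence ratio check between 0.5 and 1.5, limit read from the data, passing the limit was not always enough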
Target sequence (Q92905 whole entry, looked up, one chain of several): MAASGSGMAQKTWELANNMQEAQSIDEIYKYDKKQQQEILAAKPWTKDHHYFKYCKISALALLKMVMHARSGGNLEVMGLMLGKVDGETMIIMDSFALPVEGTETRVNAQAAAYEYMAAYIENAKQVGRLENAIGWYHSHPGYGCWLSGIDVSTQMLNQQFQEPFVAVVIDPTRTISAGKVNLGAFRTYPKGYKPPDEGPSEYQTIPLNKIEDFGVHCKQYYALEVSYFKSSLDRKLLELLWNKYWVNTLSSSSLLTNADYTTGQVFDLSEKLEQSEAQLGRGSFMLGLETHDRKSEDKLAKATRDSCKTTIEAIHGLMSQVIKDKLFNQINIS
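Test system: purified human Csn5 enzyme expressed in HEK293T cells. Amount: 0.24 nM enzyme. Reagent: SCFSkp2-Nedd8OG substrate at 10 nM final. Schedule: 90 min incubation of compound, enzyme and substrate at room temperature. Detection: fluorescence polarization. Read-out: % inhibition of substrate cleavage by Csn5.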
Xi reactivation: X-chromosome reactivation activator | hit rate 0.055% among 360,000 | activation, % at 7.58 µM | AID 743238 | XiGFP mouse fibroblasts, % GFP-positive cells imaging, 3 d; cells co-treated with 5-aza-dC sensitizer; scaled so ellipticine positive control = 100%;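 active means mean normalized replicate activation at least 10% and every replicate at or above 10%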
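Material: SV40-immortalized XiGFP fibroblast cells, line 68-5-11 | Buffer or medium: DMEM containing 5-aza-dC | Dosing: One concentration, pinned | Times: 3 d treatment, 15 min room-temperature fixation | Controls: Ellipticine 6 µM positive control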
TPT1 inh: C. albicans TPT1 enzyme inhibition. hit rate 0.81% among 300,000. inhibition, % at 5 µM. recombinant caTPT1, FP RNA substrate dephosphorylation. AID 1962;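 active means inhibition above the mean of all tested compounds plus 3 SD, set per screening campaign, cut at about 24% in these data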
HNF4A DNA FP: change in binding of human HNF4 alpha to DNA | P41235 | activity change, % at 10 µM | AID 1224865 | HNF4a-FITC DNA binding, fluorescence polarization, 1 h | hit rate 0.3% among 360,000; in the data active means activity change above about 30%, passing the limit was not always enough
aDG glyco up: alpha-DG glycosylation activation; Pro5-aDG cells, alpha-DG glycosylation AlphaScreen (IIH6); 0% Pro5, 100% B10-LARGE cell signal; AID 624168; hit rate 0.22% among 360,000; activation, % at 10 µM;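 active means activation of at least 8% versus controls, or a plate z-score of at least 8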;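 further: Pro5 are CHO cells carrying HIG-tagged alpha-DG that lacks glycosylation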
Rpn11 inh: inhibitors of human proteasome Rpn11; O00487; human 26S proteasome, Ub4-pepOG fluorescence polarization; 20S core pre-blocked with epoxomicin; inhibition, % at 20 µM; hit rate 0.59% among 360,000; AID 588493;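 active means inhibition at 20 µM, scaled to each plate's controls, above about 33%, limit read from the data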
TPT1 inh confirm: confirmation of Candida albicans TPT1 inhibitors. shares compounds with TPT1 inh. recombinant caTPT1, fluorescence polarization, RNase T1 coupled. inhibition, % at 5 µM. hit rate 74% among 2,400. AID 2149;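 active means inhibition above the primary screen limit, the mean inhibition of all tested compounds plus 3 SD, cut at about 25% in these data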
RNase T1 counter: counter-screen for TPT1 inhibitors: inhibitors of Aspergillus oryzae RNase T1; shares compounds with TPT1 inh; RNase T1 cleavage, fluorescence polarization, 1536-well; inhibition, % at 5 µM; hit rate 83% among 2,400; AID 2153;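 active means inhibition above the solvent-only control well mean plus 3 SD, limit set per screening run, cut at about 23% in these data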;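 further: inhibitors block cleavage so intact labeled substrate keeps polarization high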
Target sequence (P00651 whole entry, looked up): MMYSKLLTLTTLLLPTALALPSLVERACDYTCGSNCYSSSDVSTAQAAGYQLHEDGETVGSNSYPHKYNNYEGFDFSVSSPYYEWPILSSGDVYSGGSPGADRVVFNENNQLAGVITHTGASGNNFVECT
Large screens that a line does not name were inactive (follow-up assays come after a bar, where shown). Sampled rows, rich in hits. Any-hit rate of the full collection: about 1.3%.

Cc1ccc(C(=O)/C=C/c2cn(CC(O)CN3CCOCC3)c3ccccc23)cc1 (stereo unspecified)	TPT1 inh 47 (not shown: Rpn11 inh) | TPT1 inh confirm 46 | RNase T1 counter 57
COc1cc(/C=C(\C#N)c2ccccn2)cc(OC)c1O	TPT1 inh 56 (not shown: Rpn11 inh) | TPT1 inh confirm 72 | RNase T1 counter 76
O=C(O)c1cc(O)c2c(c1)[C@@H]([C@H]1c3cc(C(=O)O)cc(O)c3C(=O)c3c(O[C@@H]4O[C@H](CO)[C@@H](O)[C@H](O)[C@H]4O)cccc31)c1cccc(OC3O[C@H](CO)[C@@H](O)[C@H](O)[C@H]3O)c1C2=O (stereo partly specified)	TPT1 inh 77 | TPT1 inh confirm 84 | RNase T1 counter inactive
CCCn1c(NC(=O)CCS(=O)(=O)c2ccc(C)cc2)nc2ccccc21	TPT1 inh 46 | TPT1 inh confirm 58 | RNase T1 counter 68
COc1ccc(/C=C2\CCC/C(=C\C=N\N(C)C)C2=O)cc1	TPT1 inh 37 (not shown: Rpn11 inh) | TPT1 inh confirm 45 | RNase T1 counter 55
CCOC(=O)C1=C(c2ccccc2)N=c2s/c(=C\c3ccc(O)cc3)c(=O)n2C1c1cccs1 (stereo unspecified)	CSN inh 45, TPT1 inh 31 (not shown: Xi reactivation, Rpn11 inh) | TPT1 inh confirm 53 | RNase T1 counter 60
C[C@@H]1CN([C@@H](C)CO)C(=O)c2cc(NS(=O)(=O)c3ccc(F)cc3)ccc2O[C@@H](C)CCCCO[C@H]1CN(C)S(=O)(=O)c1ccc(F)cc1	none (no result: CSN inh, TPT1 inh, HNF4A DNA FP, aDG glyco up, Rpn11 inh)
COc1ccc(/C=C/C(=O)c2ccncc2)c2ccccc12	TPT1 inh 63 | TPT1 inh confirm 73 | RNase T1 counter 81
COc1cc(C(=O)NCC(=O)OCc2ccccc2Cl)cc(OC)c1OC	none
O=C(Cc1ccccc1)Nc1ccc(N2CCCC2)cc1	TPT1 inh 36 (no result: Xi reactivation) | TPT1 inh confirm inactive | RNase T1 counter 26
Cc1ccc(OCC(=O)N2CCN(c3ccc([N+](=O)[O-])c(N4CCOCC4)c3)CC2)cc1	TPT1 inh 31 (no result: Xi reactivation) | TPT1 inh confirm inactive | RNase T1 counter inactive
Cc1ccc(-n2c(O)c(/C=C3/C(c4ccccc4)=Nc4ccccc43)c(=O)[nH]c2=O)cc1	none
Cc1ccc(C2=N/C(=C\c3c(C)nn(-c4ccccc4)c3N3CCCC3)C(=O)O2)cc1	none
CCOc1ccc(C2C(C#N)=C(N)SC(N)=C2C#N)c(OCC)c1	TPT1 inh 150 (not shown: Xi reactivation, Rpn11 inh) | TPT1 inh confirm inactive | RNase T1 counter 32
COc1ccc(/C=C2/SC(c3ccc(C)cc3)=NC2=O)cc1OC	TPT1 inh 112 (not shown: Xi reactivation, Rpn11 inh) | TPT1 inh confirm 80 | RNase T1 counter 85
COc1cc(/C=C2\SC(c3ccc(C)cc3)=NC2=O)cc(OC)c1OC	CSN inh 49, TPT1 inh 30, HNF4A DNA FP 51 (not shown: Xi reactivation, Rpn11 inh) | TPT1 inh confirm 40 | RNase T1 counter 50
Cc1c(Cc2ccccc2)sc(/N=C/c2c(O)ccc3ccccc23)c1C(N)=O	TPT1 inh 94, HNF4A DNA FP 38 (not shown: Xi reactivation, Rpn11 inh) | TPT1 inh confirm 48 | RNase T1 counter 57
C[C@@H]1CN([C@@H](C)CO)C(=O)c2cccc(NC(=O)Nc3ccccc3)c2O[C@H]1CN(C)Cc1ccncc1	none (no result: CSN inh, TPT1 inh, HNF4A DNA FP, aDG glyco up, Rpn11 inh)
O=C(NN1C(=O)/C(=C/c2cccc(O)c2)SC1=S)c1ccccc1O	none
O=C(C[C@H]1C=C[C@H](NC(=O)c2ccncc2)[C@@H](CO)O1)NCC1CCCCC1	none (no result: CSN inh, TPT1 inh, HNF4A DNA FP, aDG glyco up, Rpn11 inh)
COc1ccccc1OCCC(=O)OCC(=O)c1c(N)n(C)c(=O)n(C)c1=O	TPT1 inh 113 | TPT1 inh confirm inactive | RNase T1 counter inactive
O=C(/C=C/c1ccc([N+](=O)[O-])cc1)c1cccs1	none
Cc1ccc(NC(=O)CS(=O)CC(=O)NCCCc2ccccc2)cc1Cl (stereo unspecified)	none (no result: Xi reactivation)
CCCN(CCC)C1=N/C(=C\c2ccco2)C(=O)N1c1ccccc1	TPT1 inh 26 (no result: Xi reactivation) | TPT1 inh confirm inactive | RNase T1 counter 22
CC(C)(C)[S@@](=O)N1Cc2cc(C(=O)N3CCCCC3)nc(-c3cccc(-c4ccc(C#N)cc4)c3)c2[C@H]1CCO	none (no result: CSN inh, TPT1 inh, HNF4A DNA FP, aDG glyco up, Rpn11 inh)
Cc1cccc(N=C2NC(=O)/C(=C/c3cccn3C)S2)c1	TPT1 inh 31 | TPT1 inh confirm 37 | RNase T1 counter 46
COC(=O)c1cc(O)cc(OC)c1C(=O)c1c(O)cc(C)cc1O	none (no result: Xi reactivation)
